Source: PubChem BioAssay
ABHD4 inh – ABHD4 (mouse) inhibition, primary FP screen; purified mABHD4, FP-Rh probe fluorescence polarization; inhibition, % at 8.92 µM; actives 0.54% (n = 370,000); AID 720543;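 active = inhibition exceeding the mean over every tested compound plus 3 SD, cut at about 30% in these data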;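 note: 0% = plate median of compound wells and 100% = S159A mutant with DMSO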
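system = mouse ABHD4 enzyme, wild type | medium = HEPES pH 7.0, NaCl, Pluronic buffer | also added = FP-Rh probe | incubation = Enzyme–compound pre-incubation 45 min, then probe 60 min, both 25 °C | technique = fluorescence polarization, excitation 525 nm, emission 598 nm, BODIPY TMR filters | controls = S159A mutant high control, sample median low control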
HTRA1 inhibitor – HTRA1 (human) protease inhibition. Q92743. recombinant HTRA1, FP-rhodamine activity-based probe, fluorescence polarization. inhibition, % at 5.96 µM. actives 0.5% (n = 340,000). AID 504803; in the data active = inhibition above about 36%;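 note: 0% = enzyme with DMSO and 100% = wells lacking enzyme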
Target sequence (Q92743 whole entry, looked up): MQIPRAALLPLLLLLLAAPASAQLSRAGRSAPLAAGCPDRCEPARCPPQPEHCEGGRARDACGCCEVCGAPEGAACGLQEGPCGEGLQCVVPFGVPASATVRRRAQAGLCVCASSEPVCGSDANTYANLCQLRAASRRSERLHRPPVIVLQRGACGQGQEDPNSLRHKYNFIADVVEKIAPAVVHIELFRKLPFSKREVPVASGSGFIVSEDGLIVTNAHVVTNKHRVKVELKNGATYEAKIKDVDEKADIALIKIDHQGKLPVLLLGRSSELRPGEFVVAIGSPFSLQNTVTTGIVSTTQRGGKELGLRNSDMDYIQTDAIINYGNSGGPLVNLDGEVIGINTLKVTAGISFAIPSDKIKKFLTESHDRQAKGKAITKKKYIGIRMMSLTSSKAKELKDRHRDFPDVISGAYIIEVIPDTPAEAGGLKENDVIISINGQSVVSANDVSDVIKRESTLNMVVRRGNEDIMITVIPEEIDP
DDE Tn7 FP inh – DD(E)-Tn7 binding inhibition, primary FP screen | actives 0.13% (n = 370,000) | inhibition, % at 8.3 µM | FP displacement of FITC-Tn7 peptide from fibrin DD(E); 0% = median of compound wells per plate | AID 720508 | P02675;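 active = inhibition above the mean of compounds falling within the control limits plus 3 SD of them, cut at about 14% in these data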;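 note: 0% = plate median of compound wells and 100% = 10 µM Aha-Tn7 peptide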
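Measure: % inhibition scaled between sample-field median and high-control FP; Test system: human fibrin DD(E); Quantity: 2 µM final DD(E) protein; Doses: one dose, 8.3 µM nominal; Schedule: compound with protein 10 min, then 3 h after probe, room temperature; Detection: fluorescence polarization; Medium: Tris buffer with calcium and detergent, pH 7.8.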
DDE Tn6 FP inh – inhibitors of Tn6 peptide binding to human fibrin DD(E) | actives 0.21% (n = 370,000) | Fibrin DD(E) TRITC-Tn6 fluorescence polarization displacement | inhibition, % at 8.3 µM | P02675;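 active = inhibition above a per-campaign cutoff: mean of compounds within control limits plus 3 SD, cut at about 15% in these data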;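 note: 0% = median of all compound wells on the plate and 100% = blocking peptide control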
TCR CD3 inh – inhibitors of human TCR-CD3 interaction | TAMRA-labeled TCR probe fluorescence, biochemical | inhibition, % at 9.4 µM | actives 0.37% (n = 360,000); in the data active = inhibition above about 19%;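 note: recombinant mutant TCR 2C K166C tagged with TAMRA read by polarization; 0% = receptor in buffer alone and 100% = receptor with positive control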
SIAE primary – inhibitors of human sialic acid acetylesterase SIAE; inhibition, % at 9.66 µM; SIAE FP-Rh probe binding, fluorescence polarization; Q9HAT2; actives 0.69% (n = 370,000);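 active = inhibition above a cutoff: mean of compounds within the control limits plus 3 SD of those, cut at about 17% in these data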;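 note: 0% = plate median of compound wells and 100% = probe without SIAE protein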
DDE Tn6 FP ctr – counter-screen hit for Tn6 peptide-fibrin DD(E) binding disruption; shares compounds with DDE Tn6 FP inh; TRITC-Tn6 fluorescence polarization displacement; 0% = median of compound wells, not DMSO; inhibition, % at 8.3 µM; actives 2% (n = 680); AID 720621;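 active = inhibition above the mean of test compounds lying between the control limits plus 3 SD of those, cut at about 14% in these data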;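 note: 0% = median of compound wells and 100% = wells with Aha-Tn7 blocking peptide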
DDE Tn6 confirm – confirmation of inhibitors of Tn6 binding to human fibrin DD(E); inhibition, % at 8.3 µM; FP displacement of TRITC-Tn6 peptide from DD(E); 0% = per-plate median of test wells; shares compounds with DDE Tn6 FP inh; actives 10% (n = 680);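 active = inhibition above the mean of compounds lying within the control limits plus 3 SD, cut at about 16% in these data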;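 note: 100% = high control wells holding a competing inhibitor peptide at 10 µM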
Active calls of the source: *; x = no result shown; ! = not active in a repeat. Compounds with a hit are over-represented: about 1.8% of the library has one in this group of screens.

SMILES	ABHD4 inh	HTRA1 inhibitor	DDE Tn7 FP inh	DDE Tn6 FP inh	TCR CD3 inh	SIAE primary	DDE Tn6 FP ctr	DDE Tn6 confirm
COc1ccc(/C=N/Nc2nc(C)cc(-c3ccccc3)n2)cc1OC	4	-8	2	2	-5	-1	x	x
CCN1CCCCC(NC(=O)COCc2ccccc2)C1=O (stereo not drawn)	3	x	-8	3	x	-5	x	x
CCOC(=O)c1ccc(-c2ccc(/C=C(\C#N)C(=O)NCC3CCCO3)o2)cc1 (stereo not drawn)	-1	-3	6	18*	-4	-16	-5	-9
COc1ccccc1CNC1CCC12CCC(c1ccccc1)CC2 (stereo not drawn)	6	x	5	-1	x	0	x	x
C[n+]1c(-c2ccccc2)cc2c(=Cc3ccccc3)c3ccccc3n21	-108	-14	-3	17*	-17	-68	3	1
Cc1ccc(C2CCC3(CCC(=O)N3CCO)CC2)cc1 (stereo not drawn)	0	x	1	20*!	x	0	7	3
COCCn1c(C)cc(C2=NNC(=Nc3ccccc3)SC2)c1C	11	16	-1	17*	1	6	6	-7
CC(=O)Nc1ccc2c(c1)C(C)(C)C(C)N2C (stereo not drawn)	-187	x	-5	22*	-53	-282	2	7
COc1ccc(CN2CN3CCc4ccccc4C3CS2(=O)=O)cc1 (stereo not drawn)	3	x	4	-4	x	4	x	x
CCn1c(=S)sc2c(=O)n(-c3ccccc3)c(=S)[nH]c21	0	-21	4	18*	6	-2	8	-15
CCOc1ccc(S(=O)(=O)NCCC(=O)NCCOc2ccccc2OC)cc1	1	1	0	22*	-6	4	1	2
COc1cc([N+](=O)[O-])cc(/C=N/NC(=O)c2ccc(C)nc2)c1O	16	11	5	0	18	-2	x	x
CCOC(=O)[C@@]12CCCC3=C1N(CCC3)C(=O)[C@H]2CC(=O)NCC12CC3CC(CC(C3)C1)C2	4	x	5	-8	x	-3	x	x
CCCCN1C(=O)C(C(=O)OCc2ccccc2)CC2=C1CCCC2=O (stereo not drawn)	0	4	-20	21*	-1	5	-2	-5
CCCCn1c(O)c(C(CC)=Nc2ccc3c(c2)CCC3)c(=O)[nH]c1=O	-1	-3	1	17*	2	6	2	-2
CCN1CC=C2C(C1)C(c1ccc(Cl)s1)C(C#N)=C(N)C2(C#N)C#N (stereo not drawn)	9	2	3	16*	14	4	-2	-3
COc1ccc(-n2c(COc3ccccc3)nnc2SCc2nc3ccccc3[nH]2)cc1	-7	x	5	18*	x	-4	-2	-9
O=C(CSc1ccc(Br)c2cccc(Cl)c12)Nc1ccc(S(=O)(=O)Nc2nccs2)cc1	-96	-88	-1	27*	5	-39	5	0
CCCCCCCCCCCNC(=O)c1ccoc1C	-6	-13	0	17*	-2	1	9	3
COc1ccc(NC(=O)/C(C#N)=C/c2cccnc2)c(OC)c1	-1	-4	-1	9	6	5	x	x
COC(=O)C1CN(C2CCCC2)CCS(=O)(=O)N1Cc1cn(Cc2ccccc2)nn1 (stereo not drawn)	7	x	-3	3	x	0	x	x
COc1ccccc1C(=O)NNC(=O)c1ccc(C)cc1	3	6	-1	2	-4	0	x	x
CC(=O)N1CCN(c2ccc(N3CCN(Cc4ccccc4)[C@H](C)C3)c(C)c2)[C@H](C)C1	2	x	0	4	5	9	x	x
CC(=O)N1CCc2cc(S(=O)(=O)NCCC(=O)NCc3ccccc3)ccc21	5	x	1	18*	x	-4	1	0
CC(=O)Nc1ccc(C(=O)N/N=C/c2ccccc2OCc2ccccc2)cc1	-46	-53	-10	-11	6	-44	x	x
SMILES	ABHD4 inh	HTRA1 inhibitor	DDE Tn7 FP inh	DDE Tn6 FP inh	TCR CD3 inh	SIAE primary	DDE Tn6 FP ctr	DDE Tn6 confirm
CCC(C)(C(=O)NC1CCCCC1)N(C(=O)Cc1cccs1)c1ccccc1 (stereo not drawn)	0	-8	0	15*	4	-4	1	2
Cc1ccc(-c2cc(C(=O)NN=Cc3sccc3C)[nH]n2)cc1C	-33	x	1	-4	x	-8	x	x
COc1ccc(NC(=O)C(=O)N/N=C/c2cccnc2)c(OC)c1	-5	-5	8	16*	-3	-5	2	-3
O=C(Nc1cccc([N+](=O)[O-])c1)c1ccc([N+](=O)[O-])o1	2	7	-2	18*	-2	-1	2	1
COc1ccc(NC(=O)c2cc(-c3cccs3)on2)c(OC)c1	2	-2	-2	-4	-7	1	x	x
COc1ccc(C(=O)NCc2nnc(SCC(=O)Nc3cc(OC)ccc3OC)o2)cc1	1	-6	-2	15*	10	-2	5	-2
CC(C)(C)N/N=C/c1cc(Cl)cc([N+](=O)[O-])c1O	24	19	10	-1	1	8	x	x
CC(=O)NC(C)c1cc(Cl)c2ccccc2c1O (stereo not drawn)	0	-1	5	-5	2	6	x	x
O=C(NN=Cc1cccc(OCc2ccccc2)c1)c1cc(-c2ccc(Cl)cc2)n[nH]1	-69	x	-4	22*	x	-129	2	-1
Cn1c(-c2ccsc2)c(-c2cccs2)c2cc(-c3ccc4[nH]ccc4c3)ccc21	2	22	-4	0	-4	2	x	x
Oc1ccc(C[C@H]2CNC(=S)N2CC2CCCN2C[C@H](Cc2ccc(O)cc2)N2C[C@H](Cc3ccc(O)cc3)N(CC3CCCCCC3)C2=S)cc1 (stereo partly drawn)	-34	-74	8	31*	4	-56	-2	-1
COc1cc(CNC2CCCCCCC2)cc(Cl)c1OC	3	0	7	17*	3	6	-4	-6
O=C(OC12CCCN(C1)/C(=C/c1ccc(Cl)cc1)C2)c1ccc(F)cc1 (stereo not drawn)	7	x	-5	-2	x	6	x	x
O=C(COC(=O)Cc1ccc(Cl)cc1Cl)NCCC1=CCCCC1	5	2	-9	1	-11	-5	x	x
